Assay results of several laboratories.
Lines come from different studies, so protocols differ.

Compound	test	test system	conditions	endpoint	value
CC[C@H](C)[C@H](NC(=O)[C@H](Cc1ccccc1)NC(=O)[C@H](Cc1ccc(O)cc1)NC(=O)[C@@H]1CCCN1C(=O)[C@@H](N)Cc1ccc(O)cc1)C(=O)N1CCC[C@H]1C(=O)N[C@@H](CC(C)C)C(=O)NCC(=O)NCC(=O)N[C@H](CCCCN)C(=O)N[C@@H](CCC(=O)O)C(=O)N[C@H](C(=O)N[C@@H](CC(N)=O)C(=O)N[C@@H](CC(C)C)[C@@H](O)CC(=O)N[C@H](C(=O)N[C@@H](C)C(=O)N[C@@H](CCC(=O)O)C(=O)N1CCC[C@@H]1C(=O)N[C@@H](CCCCNC(=O)CCC(=O)O[C@H]1CC[C@@]2(C)C(=CC[C@H]3[C@@H]4CC[C@H]([C@H](C)CCCC(C)C)[C@@]4(C)CC[C@@H]32)C1)C(N)=O)C(C)C)C(C)C		aqueous buffer	pH 6.5	thermodynamic solubility	< 1 µg/mL
CCCC(CCC)C(=O)OCC1(CO)C/C(=C\c2ccc(C(F)(F)F)cc2)C(=O)O1 (centres unmarked)	general toxicity	nude mouse	intraperitoneal	MTD	12 mg/kg/day
N#C[C@@]1(c2ccc3c(N)ncnn23)O[C@H](CO)[C@@H](O)[C@H]1O		dog, plasma	intravenous, 2 mg/kg	MRT(0-inf)	3.93 h
Cn1nc(C(F)(F)F)cc1-c1ccc(OCc2ccc(Cl)cc2)c(-c2cc(C(F)(F)F)cc(C(F)(F)F)c2)c1O	general toxicity	CD-1 mouse	oral	MTD	240 mg/kg/day
CC[C@H](C)[C@H](NC(=O)[C@H](CO)NC(=O)[C@H](CCCNC(=N)N)NC(C)=O)C(=O)N[C@H]1CSSC[C@@H](C(=O)N[C@H](C(N)=O)[C@@H](C)O)NC(=O)[C@H](CCCNC(=N)N)NC(=O)[C@H](Cc2c[nH]cn2)NC(=O)[C@H](C)NC(=O)CNC(=O)[C@H](Cc2c[nH]c3ccccc23)NC(=O)[C@H](CC(=O)O)NC(=O)[C@H](CCC(N)=O)NC(=O)[C@H](Cc2cn(C)c3ccccc23)NC(=O)[C@H](C(C)C)NC1=O	absorbance	water		thermodynamic solubility	> 500 µM
CCn1c(=O)c(-c2cc(NC(=O)Nc3ccccc3)c(F)cc2Br)cc2cnc(NC)cc21		beagle dog, plasma	oral, 5 mg/kg, single dose	Tmax	2.25 h
C[C@]12CCCN1CC1=NNC(=O)c3cc(F)cc4[nH]c2c1c34		male Sprague-Dawley rat, brain	intravenous, 1 mg/kg	unbound tissue/plasma ratio	0.134
CC[C@H](C)[C@H](NC(=O)[C@H](Cc1ccccc1)NC(=O)[C@H](Cc1ccc(O)cc1)NC(=O)[C@@H]1CCCN1C(=O)[C@@H](N)Cc1ccc(O)cc1)C(=O)N[C@H](CCCCN)C(=O)N[C@@H](CC(C)C)C(=O)NCC(=O)N[C@H](CCCCN)C(=O)NCC(=O)N[C@@H](CCC(=O)O)C(=O)N[C@H](C(=O)N[C@@H](CC(N)=O)C(=O)N[C@@H](CC(C)C)[C@@H](O)CC(=O)N[C@H](C(=O)N[C@@H](C)C(=O)N[C@@H](CCC(=O)O)C(=O)N1CCC[C@@H]1C(=O)N[C@@H](CCCCNC(=O)CCC(=O)O[C@H]1CC[C@@]2(C)C(=CC[C@H]3[C@@H]4CC[C@H]([C@H](C)CCCC(C)C)[C@@]4(C)CC[C@@H]32)C1)C(N)=O)C(C)C)C(C)C		aqueous buffer	pH 6.5	thermodynamic solubility	55 µg/mL
CC[C@@H]1CN(C(=O)NCC(F)(F)F)C[C@@H]1c1cnc2cnc3[nH]ccc3n12		beagle dog, plasma	oral, 1 mg/kg, single dose	MRT(0-inf)	11.6 h
Cc1cc(Nc2ccc(S(F)(F)(F)(F)F)cc2)n2nc(C(C)(F)F)nc2n1	general toxicity	mouse	oral, multiple doses	MTD	> 200 mg/kg
CC(C)S(=O)(=O)c1ccc(S(=O)(=O)N2CCC[C@@H](C(=O)N3CCC(F)(F)CC3)C2)cc1	general toxicity	mouse	oral	MTD	10 mg/kg
C=C1C[C@H](O)[C@H](Br)C(C)(C)[C@@]12CCC(C)=C(Cl)C2	general toxicity	female CD-1 mouse	intraperitoneal, single dose	MTD	65 mg/kg
CC[C@H](C)[C@H](NC(=O)[C@H](Cc1ccccc1)NC(=O)[C@H](Cc1ccc(O)cc1)NC(=O)[C@@H]1CCCN1C(=O)[C@@H](N)Cc1ccc(O)cc1)C(=O)N1CCC[C@H]1C(=O)N[C@@H](CC(C)C)C(=O)NCC(=O)N[C@H](CCCCN)C(=O)NCC(=O)N[C@@H](CCC(=O)O)C(=O)N[C@H](C(=O)N[C@@H](CC(N)=O)C(=O)N[C@@H](CC(C)C)[C@@H](O)CC(=O)N[C@H](C(=O)N[C@@H](C)C(=O)N[C@@H](CCC(=O)O)C(=O)N1CCC[C@@H]1C(=O)N[C@@H](CCCCNC(=O)CCC(=O)O[C@H]1CC[C@@]2(C)C(=CC[C@H]3[C@@H]4CC[C@H]([C@H](C)CCCC(C)C)[C@@]4(C)CC[C@@H]32)C1)C(N)=O)C(C)C)C(C)C		aqueous buffer	pH 6.5	thermodynamic solubility	11 µg/mL
O=C(NCCN1CCCC1)c1cc(-c2ccc(CN3CCOCC3)cc2)nc2ccc(F)cc12		male beagle dog, blood	oral, 3 mg/kg	Tmax	4 h
